An excerpt weighted towards active compounds, which were near 5.4% of everything screened.
tolC growth inh: blocks growth of E. coli BW25113 tolC mutant | OD615 | growth inhibition, % at 10 µM (by protocol) | 2.2% of 65,000 active;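 active means growth inhibition at or above a cutoff equal to the mean over every tested compound plus 3 SD, cut at about 60% in these data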;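 further: growth measured after 20 h incubation at 37 °C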
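signal = optical density read at 615 nm | test system = E. coli ΔtolC::kan strain BW25113 | timing = 20 h compound exposure of bacteria at 37 °C | buffer or medium = LB medium plus 50 µg/mL kanamycin | compound dosing = 10 µM final, single dose | evaluation = % inhibition of E. coli growth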
PostGolgi ctrl: inhibits growth of the yeast control strain; inhibition, % at 10 µM; efflux-deficient yeast background strain, growth absorbance A615, 16 h; 5% of 98,000 active
PostGolgi yeast: growth inhibition of a yeast mutant, post-Golgi transport screen; post-Golgi transport phenotypic cell assay; inhibition, % at 10 µM; 0.9% of 98,000 active;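 further: yeast cells grown in 1536-well plates; yeast grown about 18 h at 30C before absorbance read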
Ecoli WT expand: E. coli BW25113 growth inhibition, expanded screen; OD600 absorbance; 0.15% of 98,000 active; AID 710; growth inhibition, % at 100 µM;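 active means growth inhibition above about 50% at one test dose, limit read from the data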;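 further: growth measured after 20 h incubation at 37 °C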
HePTP inh: blocks human HePTP tyrosine phosphatase | P35236 | recombinant HePTP phosphatase activity, OD absorbance | inhibition, % at 20 µM | 0.64% of 110,000 active | AID 521; in the data active means inhibition above about 50%;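 further: plate controls were vehicle for no effect and reference inhibitor for full effect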
Target sequence (P35236 whole entry, looked up): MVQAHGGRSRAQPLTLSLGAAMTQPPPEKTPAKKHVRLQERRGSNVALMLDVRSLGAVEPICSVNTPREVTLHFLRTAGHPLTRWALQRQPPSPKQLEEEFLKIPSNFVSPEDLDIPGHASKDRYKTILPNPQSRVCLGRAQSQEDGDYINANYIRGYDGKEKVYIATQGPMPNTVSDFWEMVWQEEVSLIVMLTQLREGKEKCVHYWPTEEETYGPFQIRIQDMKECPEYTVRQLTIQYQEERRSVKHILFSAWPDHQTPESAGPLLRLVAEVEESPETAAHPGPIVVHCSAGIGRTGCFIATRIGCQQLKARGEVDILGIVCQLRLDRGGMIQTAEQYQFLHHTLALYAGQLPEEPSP
PLAP activator: activates human placental alkaline phosphatase; purified PLAP enzyme, luminescent substrate read-out; stronger effect = higher value; activation fold at 20 µM; 1.2% of 96,000 active; AID 696; in the data active means activation fold above about 2
* marks the source's active call; other numbers are inactive results; . = no result shown. Unless noted, no stated cut-off is given here; in the data, active means inhibition above about 30%; inactive means the rest.

SMILES	tolC growth inh	PostGolgi ctrl	PostGolgi yeast	Ecoli WT expand	HePTP inh	PLAP activator
CC(C)(C)c1nnc(NC(=O)Nc2ccccc2)s1	.	.	.	.	-12	.
CCc1ccc(C(=O)CN(C#N)c2nc(C)cc(C)n2)cc1	.	7	-6	-7	.	2.7*
Cc1oc2c(CN3CCCC3)c(O)ccc2c(=O)c1-c1ccc(Br)cc1	77*	-3	10	1	9	1.2
COc1ccccc1C1SCCN1S(=O)(=O)c1ccc2ccccc2c1 (stereo not given)	.	.	.	.	-12	.
COCc1nnc(NC(=O)c2ccc(S(=O)(=O)N(C)c3ccccc3)cc2)o1	87*	-10	-3	5	12	1.5
COc1ccc(/C=N/NC(=O)c2ccn[nH]2)cc1COc1ccc(F)cc1	.	-3	-6	-1	.	1.1
Cc1ccc2c(c1)NC(=O)C(CC(=O)NCCCN1CCN(c3cc(Cl)ccc3C)CC1)O2 (stereo not given)	71*	5	-1	12	-3	1.6
O=C(Nc1ccc(Cc2ccncc2)cc1)c1cc(Br)ccc1I	.	.	.	.	7	.
CCOc1ccccc1-n1c(SCC(=O)N(CC)CC)nnc1-c1ccccn1	-15	40*	-1	-1	8	1
COc1cc(C)nc2nc(SCc3ccccc3)nn12	.	4	4	3	.	0.9
Cc1noc(NS(=O)(=O)c2ccc(NC(=O)Nc3ccc(Cl)c(Cl)c3)cc2)c1C	100*	4	0	13	-9	1.4
Cc1ccc2cc(CN(Cc3ccccc3)Cc3nnnn3C3CCCC3)c(=O)[nH]c2c1	73*	39*	-11	-18	3	1.6
O=c1c2ccccc2nnn1CSc1nnc(COc2ccc(Cl)cc2)n1Cc1ccco1	8	82*	103*	-2	3	1.1
O=C1CCCc2ccccc2N1Cc1ccccc1Cl	.	34*	9	6	.	1
CC(c1ccccc1)N1C(=O)/C(=C/c2cccc([N+](=O)[O-])c2)SC1=S (stereo not given)	.	.	.	.	0	.
O=C(NCCO)C(=O)Nc1cccc(C(F)(F)F)c1	.	.	.	.	7	.
CCN1CCc2c(C#N)c(N3CCCCC3)nc(NCc3ccccc3)c2C1	30	4	7	16	12	1.4
CCOc1ccccc1N/C=C/C(=O)C(C)(C)C	0	33*	-18	-4	-12	0.9
CC(=O)Nc1nnc(SCC(=O)NCCOc2ccccc2)s1	-9	51*	5	-2	6	0.9
c1ccc(-c2nnc3sc(-c4csc5c4CCCC5)nn23)cc1	22	75*	13	2	-2	1.5
CC(C)Cn1c(-c2ccccc2F)n[nH]c1=S	6	33*	8	9	1	1.8
CCCNC(=O)NC(=O)CSc1nnc(-c2ccncc2)n1CC	-7	-2	1	0	8	1.4
COCCNC(=O)Cn1cc2c(n1)CCC(C)C2 (stereo not given)	-6	-3	-6	6	3	1.1
CC(C)(C)n1nnnc1C(c1cccnc1)N1CCN(c2ccccc2)CC1 (stereo not given)	.	76*	92*	0	.	1.3
CCOC(=O)c1c(-c2ccc(C)cc2)csc1NC(=O)C(C)(C)C	.	.	.	.	-6	.
SMILES	tolC growth inh	PostGolgi ctrl	PostGolgi yeast	Ecoli WT expand	HePTP inh	PLAP activator
CCNc1nc(NC(C)C)nc(N(C#N)CCOc2ccc(Cl)cc2Cl)n1	75*	39*	10	-11	4	1.2
Cc1ccnc(N2CCC(C(=O)NCc3ccc4c(c3)OCO4)CC2)n1	-1	8	2	-4	-3	0.8
COc1ccc(OC)c(NC(=O)Nc2ccc(Cl)cc2)c1	.	41*	-3	1	.	0.9
CCOC(=O)n1c(=O)n(Cc2ccc(Cl)c(Cl)c2)c2ccccc21	.	66*	0	-11	.	1.2
CCCc1nc2oc3cc(OC)ccc3c(=O)c2c(=O)n1Cc1ccco1	61*	-3	-1	-10	10	1.1
Cc1ccc(CNC(=O)CSc2nc(N3CCCCC3)nc(N3CCCCC3)n2)cc1	31	46*	-6	-15	13	1.6
COc1ccc(S(=O)(=O)NC2CC3CCC2C3)cc1Cl (stereo not given)	8	95*	81*	3	6	0.7
COc1cccc2c1NC(c1ccccc1Cl)C1CC=CC21 (stereo not given)	.	.	.	.	-6	.
CSc1nc(N2CCOCC2)c2c3c(sc2n1)CCCC3	96*	36*	11	-2	15	1
Cc1cc(NCCCn2ccnc2)n2nc(C)c(-c3ccccc3)c2n1	.	12	3	-5	.	1.6
CO/N=C/NC(=O)NOCc1ncc(C(F)(F)F)cc1Cl	.	-1	-26	1	.	1.3
COC(=O)c1cccc(Nc2ncnc3ccc(Br)cc23)c1	.	.	.	.	-4	.
CCOc1cc(C2C3=C(CC(C)(C)CC3=O)Nc3ccccc3N2C(C)=O)ccc1O (stereo not given)	.	.	.	.	2	.
Cc1cc(NS(=O)(=O)c2ccc(NC(=O)c3cc(-c4cccnc4)nc4ccc(Cl)cc34)cc2)no1	.	35*	-6	-3	.	1.1
Clc1ccccc1CN(Cc1ccccc1)c1ncnc2nc[nH]c12	23	52*	-8	-2	12	1.7
COc1cccc(/C=N/NS(C)(=O)=O)c1	.	.	.	.	-9	.
O=C(Nc1cccnc1)Nc1ccc(F)c(Cl)c1	49	13	2	61*	-1	1
O=C(CN1CCN(c2ccccn2)CC1)Nc1ccccc1	.	3	-4	1	.	1.3
CC(C(=O)NCC1CCCO1)N(C(=O)c1snc(C(N)=O)c1N)c1ccccc1 (stereo not given)	-9	30*	2	-1	7	0.9
Cc1cc(NC(=O)CCC(=O)N(CC(=O)NC2CCCC2)c2ccc3c(c2)OCCO3)no1	-14	-3	-1	0	9	0.9
CC(C)c1ccc(-c2cc(C(=O)NCCN3CCOCC3)c3ccccc3n2)cc1	.	.	.	.	7	.
O=C(N/C=N/OCc1ccc(Cl)cc1Cl)NOCc1ncc(C(F)(F)F)cc1Cl	.	34*	-4	-1	.	2*
O=c1cc(-c2ccccc2)[nH]c2nc3ccccc3n12	4	18	-6	-5	5	1.3
N#CC(C(=O)C12CC3CC(CC(C3)C1)C2)c1nc2ccccc2[nH]1 (stereo not given)	48	74*	-6	-16	1	1.1
N#C/C(=C\c1ccc(-c2ccccc2[N+](=O)[O-])o1)C(=O)Nc1cccc(Br)c1	.	.	.	.	8	.
SMILES	tolC growth inh	PostGolgi ctrl	PostGolgi yeast	Ecoli WT expand	HePTP inh	PLAP activator
COc1ccc(/C=C/C(=O)c2c3c(c(C)[nH]c2=O)CCCC3)cc1	.	.	.	.	-4	.
Cc1cc(N2CCCCC2)n2ncc(-c3ccccc3)c2n1	75*	4	18	-5	12	1.2
CCC1CCCCN1c1nc(-c2ccncc2)nc2ccccc12 (stereo not given)	-3	75*	9	-14	-10	1.4
Cc1cc(N2C3CCC2CC(O)(c2ccc(F)cc2)C3)nc(-c2ccccc2)n1 (stereo not given)	100*	27	-6	-5	10	1.4
CC1CCN(c2nc(-c3ccncc3)nc3ccccc23)CC1	37	95*	105*	2	1	1
CCCOc1ccc(C(=O)Nc2ccc(N3CCCCC3)cc2)cc1	.	.	.	.	7	.
COc1cc2nc(SCc3ccc(Cl)cc3Cl)n(Cc3cccs3)c(=N)c2cc1OC	.	6	-4	-7	.	1.2
O=c1c2c3c(sc2ncn1/N=C/c1ccc([N+](=O)[O-])o1)CCCC3	.	60*	105*	4	.	1

From PubChem BioAssay
